S100A4 MyoIIA – blocks human S100A4 binding to myosin IIA peptide; P26447; S100A4/TAMRA-MyoIIA peptide fluorescence polarization; inhibition, % at 10.7 µM; 360,000 tested, 0.14% active;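 active = mean inhibition of at least 70% across replicates, with every replicate also reaching that level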
Target sequence (P26447 whole entry, looked up): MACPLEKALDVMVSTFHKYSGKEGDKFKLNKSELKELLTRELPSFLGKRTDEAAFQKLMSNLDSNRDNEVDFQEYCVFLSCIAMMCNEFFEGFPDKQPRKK
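incubation = readout 5 min after mixing, signal stable up to 60 min | system = S100A4 monomer protein | buffer or medium = HEPES pH 7.2 with CaCl2, KCl, NaCl, DTT, Triton | benchmarks = neutral control DMSO, positive control TFP | also added = fluorescent myosin IIA peptide, 5 nM | compound dosing = one concentration per compound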
Statin myotox sup – suppression of simvastatin myotoxicity; C2C12 myotubes + simvastatin, ATP luminescence, 48 h; scaled: DMSO 0, geranylgeraniol control 100; rescue of ATP level, % at 7.49 µM; 330,000 tested, 0.78% active;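 active = mean ATP rescue above about 67%, or every replicate alone reaching that limit, limit read from the data, passing the limit was not always enough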;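 note: myotubes were challenged with 10 µM simvastatin during compound exposure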
SIRT5 block – blocks human SIRT5 desuccinylation of peptide; Purified SirT5, succinyl-peptide AMC, trypsin-coupled fluorescence; 330,000 tested, 1.1% active; AID 652115; Q9NXA8; inhibition, % at 15 µM; in the data active = inhibition above about 15%
Target sequence (Q9NXA8 whole entry, looked up): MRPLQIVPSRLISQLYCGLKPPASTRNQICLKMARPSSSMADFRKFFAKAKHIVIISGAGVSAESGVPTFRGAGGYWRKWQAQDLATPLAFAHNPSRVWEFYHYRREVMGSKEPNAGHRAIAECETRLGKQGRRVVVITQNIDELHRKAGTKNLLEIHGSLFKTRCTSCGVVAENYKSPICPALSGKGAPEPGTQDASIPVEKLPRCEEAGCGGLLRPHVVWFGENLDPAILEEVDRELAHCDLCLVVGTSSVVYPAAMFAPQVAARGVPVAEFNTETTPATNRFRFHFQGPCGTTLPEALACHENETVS
rRNA inh HTS – selective bacterial rRNA inhibition in E. coli; E. coli WT GFP vs humanized-ribosome RFP mutants, fluorescence, 24 h; hits give low values; DMSO median 0, no signal -100; GFP signal change (wild-type ribosome), % (concentration not given with the values); 350,000 tested, 1.6% active; AID 720706;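 active = significant combined selectivity score with lowered wild-type GFP, culture density cut under 30%, mutant RFP and density less affected; inactive = any of these conditions unmet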
PGC1a acetyl inh – modulators of PGC1a acetylation. U2OS PGC1a acetylation, AlphaScreen anti-acetyl-lysine; with virally co-expressed GCN5 acetyltransferase. inhibition, % at 15.6 µM. 350,000 tested, 0.17% active;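 active = every replicate shows inhibition of at least 40%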;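 note: 0% = neutral control wells and 100% = positive control wells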
Cneo AK release – causes C. neoformans cell lysis | adenylate kinase release luminescence, 4 h; normalised: neutral wells 0, clomiphene wells 100 | lysis activity, % at 15 µM | 360,000 tested, 0.2% active | AID 651654;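 active = mean lysis activity across replicates of at least 80%, whatever share of replicates individually reach that level; inactive = mean lysis activity below 80%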
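Assay system: C. neoformans cells. Amount: yeast cell density of 5 × 10^6 cells/mL. Technique: AK luminescence. Buffer or medium: YPD. Times: static 4 h at 37 °C with compound, 1 h detection. Dosing: single-point compound dose. Read-out: lysis from increased AK signal.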
* = called active by the depositor; . = not tested or not shown; ! = not active in a repeat. In the library only some 3% were active in any assay of this set; here they are far more common.

SMILES	S100A4 MyoIIA	Statin myotox sup	SIRT5 block	rRNA inh HTS	PGC1a acetyl inh	Cneo AK release
O=C(c1ccccc1F)N1CC(=O)N2[C@H](CO)[C@@H](c3ccc(C#Cc4ccc(F)cc4)cc3)[C@@H]2C1	-6.0	.	0.5	-21.0	-0.1	.
CCc1cc2c(=O)c(-c3nc4ccccc4n3C)coc2c(CN2CCOCC2)c1O	-7.4	.	-5.2	8.6	.	.
CN1CCN(C(=O)[C@@H]2[C@@H](CO)[C@@H]3Cn4c(ccc(-c5cncnc5)c4=O)[C@@H]3N2CC2CCCC2)CC1	27.4	-3.1	13.6	0.8	.	-4.7
COc1ccc(S(=O)(=O)Nc2ccccc2C(=O)OC2CCCN(C)C2)cc1OC (stereo not drawn)	.	81.8*	.	.	7.3	4.1
NC(=O)c1cc(C(=O)Cc2ccccc2)c[nH]1	-3.0	4.8	-4.2	7.7	.	0.0
C[C@@H]1CCCCO[C@H](CN(C)C(=O)c2ccncc2)[C@H](C)CN([C@H](C)CO)C(=O)c2cc(NC(=O)CCC(F)(F)F)ccc2O1	.	.	.	1.3	0.3	81.6*
COc1ccc(CCC2(C)NC(=O)N(C(C)C(=O)N3c4ccccc4CC3C)C2=O)cc1 (stereo not drawn)	-1.5	2.6	-1.5	-18.1*	.	-1.0
C[C@@H]1CN([C@H](C)CO)S(=O)(=O)c2ccc(-c3cccc(F)c3)cc2O[C@H]1CN(C)C(=O)Nc1cc(F)ccc1F	-4.4	-83.7	15.8*	-2.7	-7.7	-1.5
Clc1ccccc1CN1CCSCC1	-0.1	3.8	0.6	15.0	47.1*	-2.3
CCC(=O)N1CC2(C1)[C@H](c1ccc(-c3ccccc3OC)cc1)[C@H](CO)N2C(C)=O	-4.2	.	-3.2	1.1	4.6	.
CCN(CC)CC#CCC(O)(c1ccccc1)C1CCCC1 (stereo not drawn)	-0.6	-3.1	18.3*	4.1	1.2	-2.1
O=C(Nc1cccc(Cl)c1N1CCOCC1)c1ccc([N+](=O)[O-])o1	-3.4	97.3*	-1.9	2.6	-9.7	2.6
CC1=C(C(=O)N(C)C)CC(CC(=O)NCc2ccco2)C(=O)N1Cc1ccccc1 (stereo not drawn)	-3.1	-0.3	16.0*	2.1	-32.9	-0.4
CCC(C(=O)NCCCN1CC(C)CC(C)C1)n1nc(C)c2sc3ccccc3c2c1=O (stereo not drawn)	-2.7	-27.0	31.5*	0.1	8.1	-1.9
C[C@@H]1CCCCO[C@@H](CN(C)C(=O)c2ccccc2)[C@@H](C)CN([C@H](C)CO)C(=O)c2cc(NS(=O)(=O)c3ccccc3)ccc2O1	2.9	.	-6.5	3.6	10.0	-0.9
COCC(=O)Nc1ccc2c(c1)OC[C@@H](C)N(C(=O)c1ccncc1)C[C@H](C)[C@H](OC)CN(C)C2=O	0.4	-8.8	-0.5	1.1	-1.2	-0.9
CN1CCCCN2[C@@H](CO)[C@H](c3ccc(C#CC4(O)CCCC4)cc3)[C@@H]2C1	-9.6	7.3	-2.0	6.6	16.0	-3.0
Cc1csc(=O)n1CC(=O)OCc1nnc(-c2ccccc2)o1	3.1	5.6	5.5	10.1	0.9	7.1
NC1=NC[C@H](c2ccccc2)N1CC1CCCCC1	12.6	-5.8	.	1.3	2.4	-0.2
COc1ccc(S(=O)(=O)N(C)C[C@H]2OCc3ccccc3-c3ccccc3C(=O)N([C@H](C)CO)C[C@@H]2C)cc1	-91.5	5.3	-0.2	-0.1	-0.7	-3.3
Cc1ccc(S(=O)(=O)Nc2ccc3c(c2)C(=O)N([C@H](C)CO)C[C@H](C)[C@H](CN(C)S(=O)(=O)c2ccc(Cl)cc2)O3)cc1	-36.8	.	8.3	1.7	7.6	.
CN1CCN(CC(=O)Nc2nc3ccccc3s2)CC1	-0.3	9.3	21.4*	11.3	-7.6	0.0
COc1ccc(S(=O)(=O)/N=C2/NC(=O)/C(=C/c3ccco3)S2)cc1	-1.7	.	16.1*	-6.2	.	.
Cc1nnc(NC(=O)CSc2nnc(CCNC(=O)c3ccccc3F)n2C)s1	-7.7	-12.1	-14.0	.	-2.9	0.4
Cc1ccc(CN(C)C(=O)c2ccc(NS(=O)(=O)c3ccc4[nH]c(=O)[nH]c4c3)cc2)cc1	1.2	2.1	2.6	-0.4	5.0	0.9
SMILES	S100A4 MyoIIA	Statin myotox sup	SIRT5 block	rRNA inh HTS	PGC1a acetyl inh	Cneo AK release
COc1ccc(-n2cccc2/C=C2\C(=N)N3N=C(c4ccco4)SC3=NC2=O)cc1	5.4	.	-0.8	-22.8*	.	.
C[C@@H]1CCCCO[C@H](CN(C)Cc2ccncc2)[C@H](C)CN([C@@H](C)CO)C(=O)c2cc(NC(=O)Nc3ccccc3)ccc2O1	-2.0	.	10.3	-3.1	8.1	-2.5
S=c1[nH]cnc2scc(-c3ccc(Cl)cc3)c12	-16.9	.	-4.5	-51.2*	8.8	14.0
O=C1/C(=C/c2ccccc2)SC(=S)N1CCCC(=O)N1CCCCC1CCO (stereo not drawn)	-2.0	4.8	-1.4	0.9	9.9	.
Nc1ncnc2c1ncn2[C@@H]1O[C@H](C(=O)N[C@@H](CCc2ccccc2)C(=O)N2CCN(C(=O)N3CCCCC3)CC2)[C@@H](O)[C@H]1O	-0.7	.	-0.3	8.7	.	.
S=C1Nc2ccccc2CS1	-0.5	.	1.2	2.9	.	1.1
C/C(=C\c1ccco1)C1C(C#N)=C(N)Oc2n[nH]c(-c3ccc(C)cc3)c21 (stereo not drawn)	13.9	16.6	5.3	-27.5*	3.8	0.4
[N-]=[N+]=CC(=O)c1ccnc(C(=O)C=[N+]=[N-])c1	.	93.6*	.	.	4.9	-1.3
C[C@@H]1CN([C@@H](C)CO)C(=O)Cc2cc(NC(=O)CCC(F)(F)F)ccc2O[C@H]1CN(C)C(=O)Nc1ccccc1	12.5	-13.7	-1.3	5.1	1.7	-0.8
CO[C@H]1CN(C)C(=O)c2cc(NC(=O)c3ccccc3F)ccc2OC[C@@H](C)N(C(C)=O)C[C@@H]1C	-6.3	6.4	1.8	2.6	130.3*	50.8
Cc1ccc(S(=O)(=O)c2c(CO)c(-c3ccccc3)nn2C)cc1	-2.7	.	1.4	-10.9	-2.0	.
C[C@@H]1CN([C@@H](C)CO)S(=O)(=O)c2ccc(/C=C/c3ccccc3)cc2O[C@@H]1CN(C)Cc1ccccc1	-53.1	-3.7	18.6*	-1.0	-10.8	2.4
CC(C)NC(=O)Nc1ccc2c(c1)CC(=O)N([C@@H](C)CO)C[C@@H](C)[C@H](CN(C)C(=O)Nc1ccc3c(c1)OCO3)O2	-2.3	10.0	4.6	4.8	9.7	85.0*
O=C(COc1cccc2c1CCN(Cc1ccccc1)C2=O)N1CCCCC1	2.4	.	0.8	-21.0	.	.
CN1C(=O)C2C(C1=O)C1C=C(CCCO)C2C(c2ccc(CN3CCCC3)cc2)N1Cc1sc2ccccc2c1Cl (stereo not drawn)	4.7	.	0.7	.	-6.2	3.2

Compound activity (PubChem BioAssay)
